Measured values: ChEMBL document CHEMBL5335788, “Synthesis and evaluation of aromatic BDSF bioisosteres on biofilm formation and colistin sensitivity in pathogenic bacteria” (Eur J Med Chem, 2023)
The source made the active and inactive calls. The rule behind the calls is not given here.

Tests used:
[1] = Toxicity in Galleria mellonella larva assessed as larval survival at 50 uM
[2] = tested on: Stenotrophomonas maltophilia; assay: Inhibition of biofilm formation in Stenotrophomonas maltophilia K279a clinical isolate of rpf-1 subpopulation at 0.05 mM incubated for 24 hrs by crystal violet method; type: functional, organism-based
Outline: (§1)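 Crystal violet assay in LB: log-phase bacteria at final 1×10^5 cfu/mL with sulfonamide at final 0.05 mM, 24 h at 37 °C. Biomass read at OD620, then wells washed, biofilm heat-fixed 65 °C 15 min, stained 0.1% crystal violet 15 min, dye eluted in 30% acetic acid, OD550 read. Neat DMSO control taken as 100%. Duplicates, at least two independent experiments; one-way ANOVA.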

Escherichia coli [3] = assay: Antimicrobial activity against Escherichia coli ATCC 9637 assessed as microbial growth inhibition at 50 uM incubated for 20 hrs by broth microdilution method; type: functional, organism-based
Outline: (§2)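 Overnight cultures in cation-adjusted Mueller-Hinton broth, subcultured 1:100; log-phase cells at final 1×10^5 cfu/mL exposed to sulfonamide at final 0.05 mM (from 10 mM DMSO stock) for 20 h at 37 °C. OD550 read after shaking. Growth expressed as percent of 0.5% DMSO control wells. Screened at least twice.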

Pseudomonas aeruginosa [4] = assay: Potentiation of colistin-induced antibacterial activity against Pseudomonas aeruginosa assessed as colistin MIC at 50 uM incubated for 20 hrs by susceptibility testing (reference value: 1 to 2 ug/ml); type: functional
Outline: (§3)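 Colistin MIC by broth microdilution in cation-adjusted Mueller-Hinton broth, log-phase cells at final 5×10^5 cfu/mL. Two-fold colistin dilutions in duplicate with sulfonamide at final 0.05 mM (from 10 mM DMSO stock); 20 h at 37 °C. OD550 read. MIC taken as the lowest colistin level reducing growth ≥80% versus growth control. At least two replicates.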

Acinetobacter baumannii [5] = assay: Potentiation of colistin-induced antibacterial activity against Acinetobacter baumannii ATCC 15308 assessed as colistin MIC at 50 uM incubated for 20 hrs by susceptibility testing (reference value: 0.25 to 0.5 ug/ml); type: functional; outline: as §3
Pseudomonas aeruginosa [6] = assay: Inhibition of biofilm formation in Pseudomonas aeruginosa PAO1 at 0.05 mM incubated for 24 hrs by crystal violet method; type: functional, organism-based; outline: as §1
Escherichia coli [7] = assay: Potentiation of colistin-induced antibacterial activity against Escherichia coli ATCC 9637 assessed as colistin MIC at 50 uM incubated for 20 hrs by susceptibility testing (reference value: 0.125 to 0.25 ug/ml); type: functional; outline: as §3
Burkholderia multivorans [8] = assay: Potentiation of colistin-induced antibacterial activity against Burkholderia multivorans B10 assessed as colistin MIC at 50 uM incubated for 20 hrs by susceptibility testing (Rvb > 128 ug/ml); type: functional; outline: as §3
Burkholderia cenocepacia = assay: Potentiation of colistin-induced antibacterial activity against Burkholderia cenocepacia 289 assessed as colistin MIC at 50 uM incubated for 20 hrs by susceptibility testing (Rvb > 256 ug/ml); type: functional; outline: as §3
Pseudomonas aeruginosa [9] = assay: Antimicrobial activity against Pseudomonas aeruginosa PAO1 assessed as microbial growth inhibition at 50 uM incubated for 20 hrs by broth microdilution method; type: functional, organism-based; outline: as §2
[10] = tested on: Stenotrophomonas maltophilia; assay: Potentiation of colistin-induced antibacterial activity against Stenotrophomonas maltophilia K279a assessed as colistin MIC at 50 uM incubated for 20 hrs by susceptibility testing (reference value: 2 to 8 ug/ml); type: functional; outline: as §3
Acinetobacter baumannii [11] = assay: Antimicrobial activity against Acinetobacter baumannii ATCC 15308 assessed as microbial growth inhibition at 50 uM incubated for 20 hrs by broth microdilution method; type: functional, organism-based; outline: as §2
Burkholderia cepacia [12] = assay: Potentiation of colistin-induced antibacterial activity against Burkholderia cepacia R6193 assessed as colistin MIC at 50 uM incubated for 20 hrs by susceptibility testing (Rvb > 256 ug/ml); type: functional; outline: as §3
[13] = tested on: Stenotrophomonas maltophilia; assay: Potentiation of colistin-induced antibacterial activity against Stenotrophomonas maltophilia K279a infected in Galleria mellonella larva at 50 uM; type: functional, organism-based
Outline: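 Larvae 300–400 mg, at least 15 per group, infected in last proleg with 1×10^4 cfu S. maltophilia K279a in PBS. After 60 min at 37 °C, chilled 15 min on ice, then injected with 5 μL PBS holding colistin at final 0.5 μg/mL, sulfonamide at final 50 μM, or both; 0.5% DMSO vehicle control. Kept at 37 °C, survival scored every 24 h for Kaplan-Meier curves. At least two larval batches.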

[14] = Toxicity in Galleria mellonella larva assessed as larval survival at 50 uM in presence of colistin
Burkholderia multivorans [15] = assay: Inhibition of biofilm formation in Burkholderia multivorans B10 at 0.05 mM incubated for 24 hrs by crystal violet method relative to control; type: functional; settings: B10, 24 h; outline: as §1
Acinetobacter baumannii [16] = assay: Inhibition of biofilm formation in Acinetobacter baumannii ATCC 15308 at 0.05 mM incubated for 24 hrs by crystal violet method relative to control; type: functional; settings: ATCC 15308, 24 h; outline: as §1
Burkholderia cepacia [17] = assay: Inhibition of biofilm formation in Burkholderia cepacia R6193 clinical isolate at 0.05 mM incubated for 24 hrs by crystal violet method; type: functional, organism-based; outline: as §1
Escherichia coli [18] = assay: Inhibition of biofilm formation in Escherichia coli ATCC 9637 at 0.05 mM incubated for 24 hrs by crystal violet method relative to control; type: functional; settings: ATCC 9637, 24 h; outline: as §1
Burkholderia multivorans [19] = assay: Antimicrobial activity against Burkholderia multivorans B10 assessed as microbial growth inhibition at 50 uM incubated for 20 hrs by broth microdilution method; type: functional, organism-based; outline: as §2
[20] = tested on: Stenotrophomonas maltophilia; assay: Antimicrobial activity against Stenotrophomonas maltophilia K279a assessed as microbial growth inhibition at 50 uM incubated for 20 hrs by broth microdilution method; type: functional, organism-based; outline: as §2

Row | SMILES | MIC (Pseudomonas aeruginosa [4]) [µg/mL] | MIC (Acinetobacter baumannii [5]) [µg/mL] | MIC (Escherichia coli [7]) [µg/mL] | MIC (Burkholderia multivorans [8]) [µg/mL] | MIC (Burkholderia cenocepacia) [µg/mL] | MIC [10] [µg/mL] | MIC (Burkholderia cepacia [12]) [µg/mL] | Activity [1] | inhibition [2] | growth inhibition (GI) (Escherichia coli [3]) | inhibition (Pseudomonas aeruginosa [6]) | growth inhibition (GI) (Pseudomonas aeruginosa [9]) | growth inhibition (GI) (Acinetobacter baumannii [11]) | inhibition at 50 µM (Burkholderia multivorans [15]) [%] | inhibition at 50 µM (Acinetobacter baumannii [16]) [%] | inhibition at 50 µM (Escherichia coli [18]) [%] | also measured
1 | CCCCCCCCCc1ccccc1C(=O)NS(=O)(=O)c1ccc(Br)cc1 | 8 | 2 | > 1 | > 128 | > 256 | 2 | > 256 | – | inactive | inactive | inactive | inactive | inactive | 31 | 8 | > 59 | inhibition (Burkholderia cepacia [17]): inactive
2 | CCCCCCCCCc1ccccc1C(=O)NS(=O)(=O)c1ccc(I)cc1 | 8 | 2 | > 1 | > 128 | > 256 | 4 | > 256 | Non-Toxic | inactive | inactive | inactive | inactive | inactive | 35 | – | 68 | growth inhibition (GI) (Burkholderia multivorans [19]): Active; growth inhibition (GI) [20]: Active
3 | CCCCCCCCCc1ccccc1C(=O)NS(=O)(=O)c1ccccc1Br | 1 | 0.5 | 0.5 | > 128 | > 256 | 0.5 | > 256 | – | inactive | inactive | inactive | inactive | inactive | 38 | 30 | 43 | –
4 | CCCCCCCCCc1ccccc1C(=O)NS(=O)(=O)c1cccc(Br)c1 | 4 | 1 | > 1 | > 128 | > 256 | 4 | > 256 | Non-Toxic | inactive | inactive | inactive | inactive | inactive | 41 | 1.5 | 63 | inhibition (Burkholderia cepacia [17]): inactive; growth inhibition (GI) [20]: Active
5 | CCCCCCCCCc1ccccc1C(=O)NS(=O)(=O)c1ccc(Cl)cc1 | 4 | 1 | 1 | > 128 | > 256 | 2 | > 256 | – | inactive | inactive | inactive | inactive | inactive | 47 | – | 59 | –

The remaining molecules from weak to strong by MIC (Pseudomonas aeruginosa [4]), led by results:

Row | MIC (Pseudomonas aeruginosa [4]) [µg/mL] | MIC (Acinetobacter baumannii [5]) [µg/mL] | MIC (Escherichia coli [7]) [µg/mL] | MIC (Burkholderia multivorans [8]) [µg/mL] | MIC (Burkholderia cenocepacia) [µg/mL] | MIC [10] [µg/mL] | MIC (Burkholderia cepacia [12]) [µg/mL] | SMILES | Activity [1] | inhibition [2] | growth inhibition (GI) (Escherichia coli [3]) | inhibition (Pseudomonas aeruginosa [6]) | growth inhibition (GI) (Pseudomonas aeruginosa [9]) | growth inhibition (GI) (Acinetobacter baumannii [11]) | inhibition at 50 µM (Burkholderia multivorans [15]) [%] | inhibition at 50 µM (Acinetobacter baumannii [16]) [%] | inhibition at 50 µM (Escherichia coli [18]) [%] | also measured
6 | 1 | 0.125 | 0.125 | > 128 | > 256 | 0.5 | > 256 | CCCCCCCCCc1ccccc1C(=O)NS(C)(=O)=O | Non-Toxic | inactive | inactive | inactive | inactive | inactive | – | – | – | –
7 | 1 | 0.25 | 0.5 | > 128 | > 256 | 0.5 | > 256 | CCCCCCCCCc1ccccc1C(=O)NS(=O)(=O)C(C)(C)C | Non-Toxic | inactive | inactive | inactive | inactive | inactive | > 35 | – | – | Activity [13]: Active; Activity [14]: Non-Toxic
8 | 1 | 0.25 | 0.5 | > 128 | > 256 | 0.5 | > 256 | CCCCCCCCCc1ccccc1C(=O)NS(=O)(=O)c1ccc(F)cc1 | – | inactive | inactive | inactive | inactive | inactive | 27 | 25 | 22 | –
